Assay results: PubChem BioAssay AID720574 (Broad Institute, 2013)
The whole screen tested about 96,000 compounds, of which about 140 (0.15%) were called active.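 Rule for the calls: active = mean replicate inhibition above about 25%, with at least 55% of replicates also reaching it (limit read from the data, passing the limit was not always enough); inconclusive = only one of those two conditions met; inactive = neither condition met.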 Only a selection was taken, and actives are over-represented in it overall.

target: Lysine-specific demethylase 4C (Homo sapiens) (UniProt Q9H3R0); test: KDM4C H3K9me3 demethylation inhibition – biochemical, single concentration HTS, primary screen (AID 720574); conditions: GST-KDM4C 2-372, H3K9me3 peptide, LANCE TR-FRET; at 12.5 µM; stronger effect = higher value
Procedure, shortened: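 Material: GST-tagged GASC-1 (JMJD2C) catalytic fragment, aa 2-372 / Quantity: enzyme final amount 10 nM / Medium: HEPES buffer, pH 7.5, plus ascorbate / Doses: one test concentration per compound / Incubation: 30 min reaction, 60 min detection, RT / Measured by: LANCE TR-FRET / Read-out: inhibition from TR-FRET ratio decrease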

Sequence of Lysine-specific demethylase 4C (Homo sapiens) (Q9H3R0 2-372 limits assumed): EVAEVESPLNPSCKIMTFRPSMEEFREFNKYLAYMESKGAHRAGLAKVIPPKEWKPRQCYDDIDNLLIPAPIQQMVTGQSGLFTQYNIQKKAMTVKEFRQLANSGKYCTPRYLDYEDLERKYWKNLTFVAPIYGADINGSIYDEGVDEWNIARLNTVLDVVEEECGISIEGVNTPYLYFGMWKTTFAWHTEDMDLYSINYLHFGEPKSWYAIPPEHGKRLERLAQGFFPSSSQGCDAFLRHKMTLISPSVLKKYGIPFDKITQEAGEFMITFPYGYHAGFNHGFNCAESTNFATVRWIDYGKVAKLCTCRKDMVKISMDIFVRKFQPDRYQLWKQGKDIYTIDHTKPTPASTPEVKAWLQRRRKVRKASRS

inhibition, inactive:
O=C(NCC[C@@H]1CC[C@H](NC(=O)Nc2cc(F)ccc2F)[C@@H](CO)O1)Nc1ccc(Cl)cc1 0.858%
CN1CCN(C(=O)C[C@@H]2CC[C@@H]3[C@@H](COc4ccc(NC(=O)c5ccc(F)c(F)c5)cc4C(=O)N3C)O2)CC1 -0.587%
C[C@@H]1CN([C@@H](C)CO)S(=O)(=O)c2ccc(C#Cc3ccc(F)cc3)cc2O[C@@H]1CN(C)CC1CC1 -2.29%
CN1C[C@H]2[C@@H](c3ccccc31)[C@@H](CO)N2C(=O)Nc1ccccc1 -2.7%
O=C(C[C@@H]1C[C@H]2c3cc(NC(=O)Nc4ccccc4)ccc3O[C@H]2[C@@H](CO)O1)NC1CCCCC1 -1.66%
C/C=C/c1ccc([C@H]2[C@@H](CO)N(C(=O)C3CC3)[C@@H]2CNC(=O)NC(C)C)cc1 0.927%
CO[C@H]1CN(C)C(=O)c2ccc(NC(=O)Cc3ccccc3)cc2OC[C@@H](C)N(C(C)=O)C[C@H]1C -0.332%
CO[C@H]1CC[C@@H]2CCOc3c(C#N)cccc3C(=O)N(C)C[C@@H](OC)[C@H](C)C(=O)N(C)C[C@H]1O2 0.229%
COc1ccc2c3c(n(C)c2c1)[C@@H](CO)N(C(C)=O)CC31CCN(C(=O)C2CC2)CC1 -0.393%
C/C=C/c1ccccc1[C@H]1[C@@H](C#N)N(c2nc(CC)cs2)[C@@H]1CO -0.26%
C[C@H]1CN([C@@H](C)CO)C(=O)c2cccc(NC(=O)CCCCCC(=O)Nc3ccccc3N)c2O[C@@H]1CN(C)C(=O)NC1CCCCC1 0.11%
CO[C@@H]1CN(C)C(=O)c2cc(NC(=O)C3CC3)ccc2OC[C@H](C)N(Cc2ccc(F)cc2)C[C@@H]1C -0.0715%
Cc1ccc(S(=O)(=O)NCC[C@H]2CC[C@H](NC(=O)c3ccccn3)[C@H](CO)O2)cc1 -1.29%
CCC(=O)Nc1ccc2c(c1)C(=O)N(C)[C@H]1CC[C@H](CC(=O)NCCOC)O[C@@H]1CO2 1.02%
COc1cccc(S(=O)(=O)N[C@@H]2C=C[C@H](CC(=O)NC3CCC3)O[C@@H]2CO)c1 -0.615%
CO[C@H]1CN(C)C(=O)c2ccc(NC(C)=O)cc2OC[C@@H](C)N(C(=O)CN(C)C)C[C@@H]1C -0.377%
CN(C)C(=O)[C@@H]1[C@@H](CO)[C@@H]2Cn3c(cccc3=O)[C@H]1N2C(=O)c1ccc(F)cc1 -1.64%
Cc1ccc(S(=O)(=O)N(C)C[C@@H]2OCCCC[C@@H](C)Oc3ccc(NC(=O)Nc4ccc(C(F)(F)F)cc4)cc3C(=O)N([C@@H](C)CO)C[C@@H]2C)cc1 1.16%
CCCN1[C@@H]2c3ccc(-c4ccccc4)c(=O)n3C[C@@H]2[C@@H](CO)[C@@H]1C(=O)N(C)C 0.941%
COc1ccc2c3c(n(C)c2c1)[C@H](CO)N(Cc1ccc(F)cc1)CC31CN(CC2CCOCC2)C1 -0.66%
O=C(C[C@@H]1CC[C@@H]2[C@H](COC[C@H](O)CN2Cc2cccc(-c3ccncc3)c2)O1)N1CCOCC1 -0.984%
COc1ccccc1CNC(=O)C[C@H]1C[C@@H]2c3cc(NC(=O)Nc4ccccc4F)ccc3O[C@@H]2[C@H](CO)O1 -9.36%
O=C(NCC[C@H]1CC[C@@H](NC(=O)C2CC2)[C@H](CO)O1)c1ccc(F)cc1 -0.983%
O=C(Nc1ccccc1F)N[C@@H]1CC[C@@H](CCNC(=O)C2CC2)O[C@H]1CO -1.05%
O=C(C[C@@H]1C=C[C@H](NC(=O)CN2CCOCC2)[C@@H](CO)O1)NC1CCC1 -2.2%
C/C=C/c1ccc([C@H]2[C@@H](CO)N(C(C)=O)[C@H]2CN(C)S(C)(=O)=O)cc1 1.96%
Cn1cnc(CCNC(=O)C[C@@H]2CC[C@H]3[C@@H](COC[C@@H](O)CN3C(=O)Nc3ccc(Cl)cc3)O2)c1 -0.915%
CC(C)NC(=O)N(C)C[C@@H]1OCCCC[C@@H](C)Oc2ccc(NC(=O)NC3CCCCC3)cc2C(=O)N([C@@H](C)CO)C[C@@H]1C 0.134%
O=C(NC[C@@H]1N[C@@H](CO)[C@H]1c1ccc(-c2cccnc2)cc1)c1cccc(F)c1 -0.99%
O=C(C[C@H]1C=C[C@H](NC(=O)C2CCC2)[C@H](CO)O1)NCCCN1CCOCC1 1.01%
CC(C)NC(=O)N[C@@H]1CC[C@@H](CCNS(=O)(=O)Cc2ccccc2)O[C@@H]1CO -0.501%
COc1ccc2c3c([nH]c2c1)[C@@H](CO)N(C(=O)Nc1ccc(F)cc1)CC31CN(S(C)(=O)=O)C1 -0.649%
COc1ccc2c3c(n(C)c2c1)[C@H](CO)N(C(=O)NC(C)C)CC31CCN(C(=O)NC(C)C)CC1 0.238%
CCC(=O)N(C)C[C@H]1Oc2ncc(-c3ccccc3OC)cc2C(=O)N([C@H](C)CO)C[C@H]1C 17.4%
Cc1ccccc1S(=O)(=O)N1[C@H](CO)[C@@H](c2ccc(-c3ccccc3)cc2)[C@@H]1C#N -3.67%
O=C(Nc1ccccc1)N1CC(=O)N2[C@@H](CO)[C@H](c3ccc(C#CC4CCCC4)cc3)[C@@H]2C1 0.422%
CCC(=O)N1[C@H](C(=O)OC)[C@@H](CO)[C@@H]2Cn3c(ccc(-c4cccc(F)c4)c3=O)[C@@H]21 1.8%
CN1c2ccc(-c3cccc(F)c3)cc2[C@H]2[C@H](CCN2C(=O)C2CCCC2)[C@@H]1CO 5.91%
CCC(=O)N[C@H]1CC[C@@H](CC(=O)NCC2CC2)O[C@@H]1CO -0.369%
CCCN1C[C@@H](C)[C@@H](OC)CN(C)C(=O)c2ccc(NC(=O)CC(F)(F)F)cc2OC[C@H]1C -0.121%
CO[C@@H]1CN(C)C(=O)c2ccc(NC(C)=O)cc2OC[C@@H](C)N(CC2CC2)C[C@H]1C 2.5%
